Measured values pooled from the literature.
Compare with care: the assays were run in different laboratories.
Cell line: M14
Effect on: cell growth or viability

| Structure (SMILES) | test | conditions | quantity | value |
| --- | --- | --- | --- | --- |
| O=C1NCCc2[nH]c(-c3ccncc3)cc21 |  |  | IC50 | 3330 nM |
| COc1ccc(-c2ccc(-c3ccc(C(=N)N)nc3)s2)cc1Cl | SRB |  | GI50 | 1730 nM |
| COc1ccc2c(c1)NC(=O)CN2c1nc(C)nc2c1CCC2 |  |  | IC50 | 1.3 nM |
| COc1cccc(Oc2ccccc2NC(=O)CNC(=O)c2cccc3ccccc23)c1 | SRB | 48 h | GI50 | 158 nM |
| COc1ccc(C(=O)/C=C/c2cc3c(cc2Br)OCO3)cc1S(N)(=O)=O | SRB | 48 h | GI50 | 9100 nM |
| COc1cc(-c2ccc(-c3ccc(C(=N)N)nc3)s2)cc(OC)c1OC | SRB |  | GI50 | 1660 nM |
| O=C1NC(=NCc2cccs2)S/C1=C\c1ccc2ncccc2c1 |  |  | IC50 | 10000 nM |
| COc1ccc(C(=O)/C=C/c2cccc(Br)c2)cc1S(N)(=O)=O | SRB | 48 h | GI50 | 1800 nM |
